Target: T1, M-phase inducer phosphatase 3 (Homo sapiens, UniProt P30307)
T1 sequence (P30307 whole entry): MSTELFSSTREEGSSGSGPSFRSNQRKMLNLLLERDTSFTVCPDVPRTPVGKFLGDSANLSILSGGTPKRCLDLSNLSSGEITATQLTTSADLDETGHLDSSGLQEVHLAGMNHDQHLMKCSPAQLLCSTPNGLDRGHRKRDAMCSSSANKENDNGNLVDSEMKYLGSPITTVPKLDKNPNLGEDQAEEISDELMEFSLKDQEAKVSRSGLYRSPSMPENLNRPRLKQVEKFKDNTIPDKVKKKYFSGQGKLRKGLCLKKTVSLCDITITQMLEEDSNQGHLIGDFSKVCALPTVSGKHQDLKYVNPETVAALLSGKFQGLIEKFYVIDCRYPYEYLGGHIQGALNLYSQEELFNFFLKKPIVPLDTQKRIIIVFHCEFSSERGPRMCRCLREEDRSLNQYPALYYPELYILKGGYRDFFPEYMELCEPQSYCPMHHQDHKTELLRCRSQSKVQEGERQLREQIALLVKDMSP
Assay: Inhibitory activity against recombinant CDC25C
Summary of the method: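 Recombinant maltose binding protein (MBP)-CDC25C fusion enzyme, with 3-O-methylfluorescein phosphate (OMFP) as substrate. IC50 given as mean ± SEM from at least two, usually three, independent experiments.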

Row | IC50 | Compound
1 | 0.13 µM | CCc1nc2c(O)cc(N=CCN(C)C)c(O)c2o1 [6-(2-(dimethylamino)ethylamino)-2-ethylbenzo[d]oxazole-4,7-dione]
2 | 12 µM | CN(C)CC=Nc1cc(O)c2cn(-c3ccccc3)nc2c1O [6-(2-(dimethylamino)ethylamino)-2-phenyl-2H-indazole-4,7-dione]
3 | 0.23 µM | CN(C)CC=Nc1cc(O)c2nc(-c3ccccc3)oc2c1O [6-(2-(dimethylamino)ethylamino)-2-phenylbenzo[d]oxazole-4,7-dione]

The remaining lines, values behind:

Row | Compound | IC50
4 | CCc1nc2c(O)cc(N=CCN(C)C)c(O)c2[nH]1 [5-(2-(dimethylamino)ethylamino)-2-ethyl-1H-benzo[d]imidazole-4,7-dione] | 12 µM
5 | CCc1nc2c(O)c(N=CCN(C)C)cc(O)c2o1 [5-(2-(dimethylamino)ethylamino)-2-ethylbenzo[d]oxazole-4,7-dione] | 0.13 µM
6 | CN(C)CC=Nc1cc(O)c2nn(-c3ccccc3)cc2c1O [5-(2-(dimethylamino)ethylamino)-2-phenyl-2H-indazole-4,7-dione] | 12 µM
7 | CN(C)CC=Nc1cc(O)c2oc(-c3ccccc3)nc2c1O [5-(2-(dimethylamino)ethylamino)-2-phenylbenzo[d]oxazole-4,7-dione] | 0.23 µM

— BindingDB's records for doi:10.1016/j.bmcl.2005.09.030 (Institut Henri Beaufour, 2005)
